Most compounds without a hit are left out; they make up all but 2.2% or so of the library.
NRP1-CendR mod = NRP-1/CendR interaction modulation; hit rate 0.85% among 360,000; inhibition, % at 25 µM; FAM-RPARPAR peptide binding to NRP-1, fluorescence polarization; O14786;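 active = inhibition or corrected inhibition above about 18%, plus a signal ratio from 0.5 to 1.5, limit read from the data, passing the limit was not always enough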
Target sequence (O14786 whole entry, looked up): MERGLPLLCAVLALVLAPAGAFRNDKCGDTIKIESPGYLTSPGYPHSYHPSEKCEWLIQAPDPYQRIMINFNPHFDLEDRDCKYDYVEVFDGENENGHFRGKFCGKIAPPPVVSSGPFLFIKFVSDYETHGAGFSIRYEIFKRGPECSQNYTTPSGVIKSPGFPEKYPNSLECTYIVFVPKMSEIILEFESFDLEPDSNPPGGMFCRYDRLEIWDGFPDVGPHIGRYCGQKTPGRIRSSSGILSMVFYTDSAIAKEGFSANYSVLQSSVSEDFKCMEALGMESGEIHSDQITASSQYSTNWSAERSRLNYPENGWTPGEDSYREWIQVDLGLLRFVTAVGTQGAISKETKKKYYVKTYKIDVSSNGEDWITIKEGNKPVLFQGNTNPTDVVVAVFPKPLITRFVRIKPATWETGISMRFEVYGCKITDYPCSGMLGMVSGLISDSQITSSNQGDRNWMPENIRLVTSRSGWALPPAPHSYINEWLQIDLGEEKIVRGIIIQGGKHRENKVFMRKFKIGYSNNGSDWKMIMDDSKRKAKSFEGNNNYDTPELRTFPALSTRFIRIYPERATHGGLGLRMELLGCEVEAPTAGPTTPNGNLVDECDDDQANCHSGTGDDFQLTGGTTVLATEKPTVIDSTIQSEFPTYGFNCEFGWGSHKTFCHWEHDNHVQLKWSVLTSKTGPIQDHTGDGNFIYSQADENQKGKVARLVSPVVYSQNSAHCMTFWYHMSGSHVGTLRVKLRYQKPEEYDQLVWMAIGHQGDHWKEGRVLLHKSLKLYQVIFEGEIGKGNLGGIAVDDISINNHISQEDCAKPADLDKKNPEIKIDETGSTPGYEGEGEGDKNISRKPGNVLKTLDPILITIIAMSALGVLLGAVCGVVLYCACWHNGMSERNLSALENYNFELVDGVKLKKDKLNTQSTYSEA
V-ATPase pHluor = yeast V-ATPase proton transport regulation by pHLuorin; hit rate 0.37% among 350,000; response, % at 10 µM; S. cerevisiae, pHLuorin cytosolic pH fluorescence; in the data active = response mostly above about 7.3%, no sharp cut-off; inactive = mostly below about 5.4%; note: actives read high
ARFGAP1 inh = rat ARFGAP1 inhibition; hit rate 0.26% among 360,000; AID 651572; Arfgap1-stimulated ARF1 GTP hydrolysis, GDP FP detection; Q62848; inhibition, % at 16.5 µM;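 active = inhibition above a per-plate limit, mean inhibition of low control wells plus 3 SD, cut at about 25% in these data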
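Material: truncated rat Arfgap1 GAP domain; Incubation: compound-enzyme preincubation 20 min, reaction 120 min, detection 60 min, 25 °C; Read-out: percent inhibition of Arfgap1-stimulated GTP hydrolysis; Technique: FP, GDP Alexa 633 tracer displaced from anti-GDP antibody, 620/688 nm; Controls: No-Arfgap1 wells (100%) versus DMSO full-reaction wells (0%); Replication: single well per compound.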
Granule exo inh = lytic granule exocytosis inhibition; TALL-104 LAMP-1 surface exposure, flow cytometry; cells stimulated with thapsigargin and PMA; inhibition, % at 10 µM; hit rate 0.66% among 360,000; AID 651702;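 active = inhibition above about 55%, limit read from the data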
ASAP1 inh = blocks human ASAP1-stimulated Arf1 GTP hydrolysis; Q9ULH1; GDP FP detection; hit rate 0.19% among 360,000; AID 624377; inhibition, % at 16.5 µM; in the data active = inhibition above about 25%
V-ATPase pH SP = regulators of yeast V-ATPase proton transport. shares compounds with V-ATPase pHluor. S. cerevisiae pHLuorin cytosolic pH. response, % at 10 µM. hit rate 2% among 980; in the data active = response above about 24%
Large screens that a line does not name were inactive (follow-up assays come after a bar, where shown).

O=C(CCC(=O)c1ccc(F)cc1)Nc1cc(Cl)cc(Cl)c1	none | V-ATPase pH SP inactive
Cn1nc(-c2ccccc2)c(C(=O)Nc2ccc(Cl)cc2)c1Cl	none
C=CCn1c(SCC(=O)Nc2cc(C)ccc2OC)nnc1-c1ccco1	V-ATPase pHluor 10.8 | V-ATPase pH SP inactive
Cc1ccc(S(=O)(=O)NCCC(=O)N2CCN(S(=O)(=O)c3cccc(F)c3)CC2)cc1C	V-ATPase pHluor 9.1 | V-ATPase pH SP inactive
O=C(NC(CC1=CCCCC1)c1ccccc1)C(F)(F)F (centres undefined)	none (no result: NRP1-CendR mod, V-ATPase pHluor, Granule exo inh)
CCN(CC(=O)Nc1ccc(NC(C)=O)cc1)C(=O)c1cc(C)on1	V-ATPase pHluor 10.3 | V-ATPase pH SP inactive
C[C@H](CO)N1C[C@H](C)[C@@H](CN(C)S(=O)(=O)c2ccc(C#N)cc2)OCc2cnnn2CCCC1=O	V-ATPase pHluor 4.1 | V-ATPase pH SP inactive
O=C(COc1ccc(Br)cc1)NNC(=O)Cc1ccc(S(=O)(=O)N2CCOCC2)s1	none
C[C@]12Cc3ccccc3C1CC1=N[C@@H](c3ccc(C(F)(F)F)cc3)O[C@@]13C[C@@H]2C(=O)N3Cc1ccncc1 (some centres undefined)	none (no result: NRP1-CendR mod, V-ATPase pHluor, Granule exo inh)
C=CCn1c(SCC(=O)Nc2c(C)n(C)n(-c3ccccc3)c2=O)nc2scc(-c3ccccc3)c2c1=O	V-ATPase pHluor 13.1 | V-ATPase pH SP inactive
Cc1ccc(CN(C)c2nc(-c3cccnc3)nc3ccccc23)o1	none
COc1cccc(N=Cc2c[nH][nH]c2=O)c1	none
NC(=O)CC[C@H](NC(=O)c1ccc(F)cc1)C(=O)OCC(=O)Nc1c(F)c(F)c(F)c(F)c1F	none
CN(C)N1C(=O)CC(N2CCCC2)C1=O (centres undefined)	V-ATPase pHluor 10.9 | V-ATPase pH SP inactive
COc1ccc(CC2(CO)CCN(Cc3cccnc3)CC2)cc1	none
CCCn1c(SCC(=O)NCCc2ccccc2)nnc1-c1ccccn1	none
C[C@@H](NCCCn1ccc(NC(=O)OCc2ccccc2)nc1=O)c1cccc2ccccc12	none
CC(C)NC(=O)COc1ccccc1C#N	V-ATPase pHluor 13.9 | V-ATPase pH SP inactive
O=C(Nc1ccc(-c2nc3ncccc3o2)cc1)c1ccco1	none
C=C(C)CSc1nnc2n(Cc3ccccc3)c(=O)c3c4c(sc3n12)CCC4	none
CC1Nc2nc(NC(=O)C(C)(C)C)[nH]c(=O)c2N(C)C1C (centres undefined)	V-ATPase pHluor 12.4 | V-ATPase pH SP inactive
Cc1sc(-c2ccccn2)nc1OC(=O)c1ccc(Cl)c(Cl)c1	none
CCCc1c(-c2ccccc2)ncn1Cc1ccccc1OC	none (no result: V-ATPase pHluor)
Cc1ccc(OC(C)C(=O)Nc2ccc(F)cc2)c([N+](=O)[O-])n1 (centres undefined)	none
Cc1c(C(=O)O)sc(=S)n1-c1ccc(Cl)cc1	none | V-ATPase pH SP inactive
O=C(CSc1n[nH]c(=O)[nH]c1=O)Nc1c(Cl)cc(Cl)cc1Cl	V-ATPase pHluor 12.6 | V-ATPase pH SP inactive
COC(=O)c1cc(Br)c(=O)n(-c2cc(C)on2)c1	V-ATPase pHluor 8.0 | V-ATPase pH SP inactive
CCN1C(=O)CC(N2CCOCC2)C1=O (centres undefined)	none
CCCCCC(=O)N1C[C@H](n2cc(-c3ccc(F)cc3)nn2)[C@@H](O)C[C@@H]1c1ccc(C)cc1	V-ATPase pHluor 6.8 | V-ATPase pH SP inactive
Cc1cccc(C(=O)N(NC(=O)Oc2ccccc2)C(C)(C)C)c1	V-ATPase pHluor 6.9 | V-ATPase pH SP inactive
COc1ccc(CNC(=O)CCS(=O)(=O)c2ccc3c(c2)NC(=O)C(C)S3)cc1 (centres undefined)	none
Fc1cccc(Cl)c1CNn1cn[nH]c1=S	V-ATPase pHluor 11.2 | V-ATPase pH SP inactive
COc1ccc(CCN2CC(C(=O)N3CCCCCC3)CCC2=O)cc1 (centres undefined)	none
COc1ccc(OCCC(=O)OCC(=O)NCCc2ccccc2)cc1	V-ATPase pHluor 7.6 | V-ATPase pH SP inactive
Cc1ccc(/C=C2\S/C(=N/S(=O)(=O)c3cccs3)NC2=O)cc1	V-ATPase pHluor 21.5 | V-ATPase pH SP inactive
COC(=O)C1=NNC(C(=O)OC)C1c1ccccc1 (centres undefined)	V-ATPase pHluor 16.9 | V-ATPase pH SP inactive
Cc1sc(-c2ccccn2)nc1OC(=O)c1ccc(F)cc1F	V-ATPase pHluor 10.9 | V-ATPase pH SP inactive
Cc1ccc(S(=O)(=O)NCC(=O)N(CC(=O)NCC2CCCO2)Cc2ccc(Cl)cc2)cc1 (centres undefined)	none
CN1CCN(c2ccc(S(=O)(=O)N3CCCCC3)cn2)CC1	none
CC1CCCCN1CCNC(=O)c1ccc2c(=O)n(Cc3ccc(Cl)cc3)c(=S)[nH]c2c1 (centres undefined)	none
O=S1(=O)C[C@H](N2CCC[C@@H]2CO)[C@@H](COCc2ccccc2)N1	none (no result: V-ATPase pHluor)
COCCCNC(=O)C(Cc1ccccc1)NS(=O)(=O)c1ccc2c(c1)c(=O)n(C)c(=O)n2C (centres undefined)	V-ATPase pHluor 16.2 | V-ATPase pH SP inactive
CC(C)CC1C(=O)N(Cc2cn(CCC3OCCCO3)nn2)CCS(=O)(=O)N1Cc1ccc(-c2ccc(F)cc2)cc1 (centres undefined)	V-ATPase pHluor 5.5 | V-ATPase pH SP inactive
CCCCNC(=S)NCC(c1ccccc1)c1c[nH]c2ccccc12 (centres undefined)	none
CCc1nc2c(OCc3cccc(Cl)c3)cccn2c1N(C)C(=O)CC(C)C	none (no result: V-ATPase pHluor)
COc1ccc(C2CC(=O)C(c3ccc4ccccc4c3)=CN2Cc2ccccc2)cc1 (centres undefined)	none (no result: NRP1-CendR mod, V-ATPase pHluor, Granule exo inh)
CCC/C=C/c1ccc(CN2C(CC(C)C)C(=O)N(Cc3cn(CCC4OCCO4)nn3)CCS2(=O)=O)cc1 (centres undefined)	V-ATPase pHluor 9.2 | V-ATPase pH SP inactive
CCOC(=O)N=Nc1c(O)n(C)c2ccccc12	none | V-ATPase pH SP inactive
COc1cc2cc(C(=O)N(C)C3CCS(=O)(=O)C3)[nH]c2cc1OC (centres undefined)	none
Cc1ccc(C(=O)Nc2nccc(-c3cccs3)n2)cc1	V-ATPase pHluor 8.5 | V-ATPase pH SP inactive
N/C(=N\O)c1ccc(N2CCN(c3ncccc3C(F)(F)F)CC2)nc1	V-ATPase pHluor 26.0 | V-ATPase pH SP inactive
O=C(Nc1cccc(C(=O)O)c1)/C(=C\c1ccc2c(c1)OCO2)NC(=O)c1ccc(Br)o1	V-ATPase pHluor 7.5 | V-ATPase pH SP inactive
O=C(N/N=C/c1ccc(O)cc1O)c1ccncc1	V-ATPase pHluor 6.8 | V-ATPase pH SP inactive
COC(=O)[C@]12C[C@H](CC(=O)N3CCC(c4ccccc4)CC3)C(=O)N(Cc3ccccc3)C1=C[C@H](C1CCCC1)O[C@@H]2C	none (no result: NRP1-CendR mod, V-ATPase pHluor, Granule exo inh)
CN(C)C(=O)CSc1ccc(S(=O)(=O)N2CCOCC2)cn1	none
COC(=O)C1=C(C)N(Cc2ccccc2C(F)(F)F)C(=NCc2ccc3c(c2)OCO3)NC1c1ccc(C(F)(F)F)cc1 (centres undefined)	none (no result: NRP1-CendR mod, V-ATPase pHluor, Granule exo inh)
OCCC1CN(Cc2ccccc2OC2CCCC2)CCN1Cc1ccsc1 (centres undefined)	V-ATPase pHluor 8.4 | V-ATPase pH SP inactive
COc1cc2c(-c3ccc4cc[nH]c4c3)c(-c3ccc(C#N)cc3)oc(=O)c2cc1OC	none
Cc1n[nH]c(C)c1CS(=O)(=O)c1ccccc1	V-ATPase pHluor 7.3 | V-ATPase pH SP inactive
Cc1nn(C)cc1C(C)NC(=O)c1cc(COc2c(F)cccc2F)on1 (centres undefined)	V-ATPase pHluor 11.3 | V-ATPase pH SP inactive
O=C(N/N=C/c1cc([N+](=O)[O-])ccc1O)c1cccc2ccccc12	none
COc1ccc(C2=NS(=O)(=O)N(C)C(C(=O)NC3CCCCC3)=C2)cc1	V-ATPase pHluor 11.4 | V-ATPase pH SP inactive

Source: PubChem
